Sampled rows, rich in hits. Any-hit rate of the full collection: about 4.1%.
hERG rescue – hERG (human) protection from proarrhythmic block. 0.51% of 310,000 active. activation (rescue from dofetilide block), less the hit threshold, % at 10 µM. Q12809. AID 1511. CHO-hERG, FluxOR thallium flux, dofetilide IC70 present;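 active means activation above the mean of controls blocked by dofetilide plus 5 SD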;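 further: thallium influx through hERG after potassium depolarization seen as dye fluorescence rise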
KCNK3 inh – human KCNK3 channel inhibition, primary screen. 0.84% of 340,000 active. O14649. CHO-KCNK3 thallium flux, FluxOR fluorescence; hits give low values. B-score at 10 µM. AID 602410;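 active means B-score under library mean minus 4 SD, starting fluorescence ratio at most library mean plus 5 SD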;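 further: more negative B-score means stronger inhibition of thallium flux through KCNK3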
KCC2 mod – KCC2 (human) Cl- transport modulation; KCC2 cells, thallium flux FluoZin-2 fluorescence; B-score of Tl+ flux slope (higher = more flux/activation; lower = inhibition) at 10 µM; 2.2% of 190,000 active; AID 1456;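 active means thallium flux slope and its plate-corrected score both differing from the plate sample mean at a set confidence after two filtering rounds, in either direction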;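 further: slope of fluorescence scaled to starting intensity during 10 to 20 s after thallium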
KCNQ1 pot – potentiators or activators of human KCNQ1 potassium channel | P51787 | CHO-K1 KCNQ1, thallium flux FluxOR fluorescence; hits give high values | B-score at 10 µM | 0.35% of 310,000 active;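 active means fluorescence ratio B-score, a plate-corrected score, at least three library SD, with initial intensity B-score within 5 SD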
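Assay system: stable KCNQ1 CHO-K1 line; medium: assay buffer, equal DMSO in all wells; timing: 90 min dye loading and 20 min compound exposure, both at room temperature; technique: kinetic FluxOR thallium fluorescence, 10-s 1-Hz baseline, 110-s post-stimulus read; read-out basis: B score of baseline-normalized fluorescence ratio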
KCNK9 block – blocks the human KCNK9 two-pore domain potassium channel. Q9NPC2. HEK293 KCNK9, FluxOR thallium flux fluorescence; hits give low values. B-score at 10 µM. 1.2% of 310,000 active. AID 488922;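 active means ratio B-score over 3 SD below the library mean, with starting fluorescence within 5 SD of its mean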;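 further: negative B-score means less thallium flux so channel inhibition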
KCNQ1 block – inhibitors of human KCNQ1 potassium channel | P51787 | CHO-K1 KCNQ1, FluxOR thallium flux fluorescence; hits give high values | B-score at 10 µM | 1.3% of 310,000 active | AID 2642;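 active means compounds whose thallium flux B-score, printed positive for inhibition, exceeds three library SD while starting fluorescence stays within three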;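 further: channel opened by potassium depolarization with thallium stimulus after 20 min compound exposure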
KCNK9 inh conf – human KCNK9 inhibitor confirmation | shares compounds with KCNK9 block | HEK293 KCNK9 cells, FluxOR thallium flux fluorescence | inhibition, % at 10 µM | 43% of 4,900 active;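 active means thallium signal inhibited by more than 5 SD of the compound-free buffer control wells, on both duplicate plates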
Kir2-1 spec – tests whether KCNK9 modulators also affect mouse Kir2.1 | shares compounds with KCNK9 block | Kir2.1 cells, FluxOR thallium flux fluorescence | inhibition, % at 10 µM | 4% of 4,900 active | AID 492993;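 active means thallium signal drop more than 5 SD beyond the mean of the no-compound control wells, seen in both duplicate plates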;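 further: signal is fluorescence rise after thallium addition divided by baseline fluorescence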
HEK293 Tl ctr – second check of KCNK9 modulator effects in non-induced HEK293 cells. shares compounds with KCNK9 block. FluxOR thallium flux. inhibition, % at 10 µM. 40% of 4,900 active. AID 492997;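 active means thallium signal drop beyond 5 SD of the untreated control mean, on both duplicate plates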
Large screens that a line does not name were inactive (follow-up assays come after a bar, where shown).

Cc1ccc(-c2nc3cnccn3c2Nc2ccc3c(c2)OCO3)cc1	KCNK9 block -8.6 | KCNK9 inh conf 44% | Kir2-1 spec inactive | HEK293 Tl ctr inactive
CCOC(=O)c1c(C)c(C(=O)N2CCN(c3cccc(Cl)c3)CC2)c(C)n1C	none (no result: KCC2 mod) | KCNK9 inh conf inactive | Kir2-1 spec inactive | HEK293 Tl ctr inactive
COc1ccc(CCN(C)C(=O)CN2C(=O)c3ccccc3S2(=O)=O)cc1OC	none
CSCc1ccc(C(=O)N2CCCC(Nc3ccc(F)cc3)C2)o1 (stereo not drawn)	none (no result: KCC2 mod) | KCNK9 inh conf inactive | Kir2-1 spec 33% | HEK293 Tl ctr inactive
COc1ccc(OC)c(C(c2nnnn2C2CCCC2)N2CCN(c3ccc(F)cc3)CC2)c1 (stereo not drawn)	KCNK9 block -14.6, KCNQ1 block 6 | KCNK9 inh conf 51.5% | Kir2-1 spec inactive | HEK293 Tl ctr 44.0%
Cc1ccc(C(C)NC(=O)c2cc3cc(Br)ccc3oc2=N)cc1 (stereo not drawn)	KCNQ1 block 7 (no result: KCC2 mod) | KCNK9 inh conf inactive | Kir2-1 spec inactive | HEK293 Tl ctr inactive
CC(C)N1C(=O)c2ccc(C(=O)O)cc2C1=O	none (no result: KCC2 mod)
Cc1ccc(C(=O)COC(=O)c2ccccc2NC(=O)c2ccccc2)cc1[N+](=O)[O-]	KCNK9 block -9 | KCNK9 inh conf 49% | Kir2-1 spec inactive | HEK293 Tl ctr 36%
COc1ccc(OC)c(NC(=O)Nc2cnccn2)c1	none (no result: KCC2 mod)
Cc1ccc(S(=O)(=O)CC(=O)c2ccccc2[N+](=O)[O-])cc1	none (no result: KCC2 mod)
N#Cc1ccsc1NC(=O)CN(Cc1ccccc1)Cc1ccccc1	KCNK9 block -16.9, KCNQ1 block 6 | KCNK9 inh conf 68.0% | Kir2-1 spec inactive | HEK293 Tl ctr 59.0%
Cc1oc(-c2ccoc2)nc1CN(Cc1ccccc1)CC1CC1	none
O=c1[nH]c(=O)n([C@H]2C[C@H](O)[C@@H](CO)O2)cc1Br	none (no result: hERG rescue, KCC2 mod, KCNQ1 pot, KCNK9 block, KCNQ1 block)
CC(=O)N1N=C(c2ccccc2)CC1c1cn(Cc2ccccc2)c2ccccc12 (stereo not drawn)	KCNK9 block -8.4 | KCNK9 inh conf 38% | Kir2-1 spec inactive | HEK293 Tl ctr 34%
CCOC(=O)CSc1nnc(-c2c[nH]c3ccccc23)o1	none (no result: KCC2 mod)
COc1cccc(-c2nc(C#N)c(N3CCN(C(=O)c4ccco4)CC3)o2)c1	none (no result: KCC2 mod)
Cc1ccc(C)n1N1C(=O)/C(=C\c2ccc(Cl)cc2)SC1=S	none | KCNK9 inh conf inactive | Kir2-1 spec inactive | HEK293 Tl ctr inactive
N#Cc1cc(-c2ccccc2)cnc1Sc1ccc(Cl)cc1	none | KCNK9 inh conf inactive | Kir2-1 spec inactive | HEK293 Tl ctr inactive
CCOC(=O)C(NC(=O)c1ccc(F)cc1)(Nc1nnc(C)s1)C(F)(F)F (stereo not drawn)	none
CCc1ccc(/C=C2\SC(=S)N(CCCC(=O)Nc3ccc(C(=O)O)cc3)C2=O)cc1	none (no result: KCC2 mod) | KCNK9 inh conf inactive | Kir2-1 spec inactive | HEK293 Tl ctr inactive
CC(=O)Nc1nc(S(=O)(=O)c2ccc(C)cc2)c(Cl)s1	none (no result: KCC2 mod)
Cc1ccsc1C(=O)N1CCCC(N2CCN(c3cccc(Cl)c3)CC2)C1 (stereo not drawn)	none (no result: KCC2 mod)
O=C(NCc1cc(Br)cc(Br)c1OC(=O)c1ccccc1[N+](=O)[O-])c1ccccc1	KCNK9 block -9.9 | KCNK9 inh conf 62% | Kir2-1 spec inactive | HEK293 Tl ctr 34%
COC(=O)/N=C(/Cc1ccc(OC)cc1)c1ccc(OC)cc1	none (no result: KCC2 mod) | KCNK9 inh conf inactive | Kir2-1 spec inactive | HEK293 Tl ctr inactive
CCOc1ncccc1C(=O)OCC(=O)Nc1cc(C)ccc1C	none
Cc1cccc(N2CC(C)Cn3c2nc2c3c(=O)[nH]c(=O)n2C)c1 (stereo not drawn)	none (no result: KCC2 mod)
